Laboratory results from ChEMBL document CHEMBL1144664, “Design, synthesis, and SAR of new pyrrole-oxindole progesterone receptor modulators leading to 5-(7-fluoro-3,3-dimethyl-2-oxo-2,3-dihydro-1H-indol-5-yl)-1-methyl-1H-pyrrole-2-carbonitrile (WAY-255348)” (J Med Chem, 2008).
Values belong to the molecule of their own block, whether it stands above or below them.

Assays:
Progesterone receptor [1] = target: T1, Progesterone receptor (Homo sapiens, UniProt P06401); experiment: Agonist activity at human PR expressed in human T47D cells assessed as stimulation of alkaline phosphatase; assay type: functional, cell-based
T1 sequence (P06401 whole entry): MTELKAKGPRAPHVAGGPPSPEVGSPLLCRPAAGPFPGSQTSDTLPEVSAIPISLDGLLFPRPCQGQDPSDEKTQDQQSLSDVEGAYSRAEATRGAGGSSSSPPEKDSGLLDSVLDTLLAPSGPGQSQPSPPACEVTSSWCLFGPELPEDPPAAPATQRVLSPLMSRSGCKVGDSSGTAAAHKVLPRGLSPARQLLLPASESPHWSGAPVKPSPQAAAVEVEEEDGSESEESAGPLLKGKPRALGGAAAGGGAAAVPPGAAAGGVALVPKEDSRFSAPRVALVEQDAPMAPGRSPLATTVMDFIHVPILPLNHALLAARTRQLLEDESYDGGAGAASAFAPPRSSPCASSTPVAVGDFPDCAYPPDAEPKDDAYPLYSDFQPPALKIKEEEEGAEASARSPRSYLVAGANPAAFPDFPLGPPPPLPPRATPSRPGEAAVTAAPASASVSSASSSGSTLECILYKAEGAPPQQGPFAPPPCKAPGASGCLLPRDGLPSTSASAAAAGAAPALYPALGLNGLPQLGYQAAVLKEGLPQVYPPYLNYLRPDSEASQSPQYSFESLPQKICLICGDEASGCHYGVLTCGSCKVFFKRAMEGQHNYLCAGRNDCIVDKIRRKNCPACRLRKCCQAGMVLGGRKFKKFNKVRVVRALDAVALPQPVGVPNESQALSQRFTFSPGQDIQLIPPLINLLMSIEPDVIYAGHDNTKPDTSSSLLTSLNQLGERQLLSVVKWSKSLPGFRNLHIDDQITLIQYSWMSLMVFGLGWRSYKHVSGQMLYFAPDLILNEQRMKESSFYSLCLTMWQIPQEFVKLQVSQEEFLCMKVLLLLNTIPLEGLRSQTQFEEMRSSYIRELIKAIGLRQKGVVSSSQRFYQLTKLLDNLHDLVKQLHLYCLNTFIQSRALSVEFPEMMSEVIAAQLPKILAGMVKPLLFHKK
Procedure, shortened: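 Cell-based agonist-mode assay in T47D cells, without progesterone. Cells were suspended in DMEM/F12 with 5% charcoal-stripped FBS, then incubated with compound for 24 h at 37 °C in 5% CO2. Cells were lysed in 0.1 M Tris-HCl pH 9.8 with 0.2% Triton, and 4 mM p-nitrophenyl phosphate was added. OD405 was read every 5 min for 30 min. EC50 comes from dose-response analysis and is the mean of at least duplicates.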

Progesterone receptor [2] = target: T1, Progesterone receptor; experiment: Displacement of [3H]R5020 from human PR in human T47D cells by whole cell assay; assay type: cell-based
Progesterone receptor [3] = target: T1, Progesterone receptor; experiment: Antagonist activity at human PR expressed in human T47D cells assessed as inhibition of progesterone induced alkaline phosphatase; assay type: functional, cell-based
[4] = Stability in rat liver microsome assessed as half life; assay type: ADME; settings: liver microsomes
Procedure, shortened: (§1)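 Female rat, cynomolgus monkey and human liver microsome stability; half-life (min) reported.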

[5] = Stability in cynomolgus monkey liver microsome assessed as half life; assay type: ADME, Macaca fascicularis; settings: liver microsomes; procedure, shortened: as §1
[6] = Stability in human liver microsome assessed as half life; assay type: ADME; settings: liver microsomes; procedure, shortened: as §1
Rattus norvegicus = species on record: Rattus norvegicus; experiment: Antagonist activity in rat uterus assessed as progesterone-induced decidualization response in stromal cells; assay type: functional
Procedure, shortened: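 Female rat decidualization model: compound given orally in 0.5% methyl cellulose/2% Tween 80 to antagonize the progesterone-induced decidual response of uterine stromal cells. ED50 reported.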

Cynomolgus monkey = experiment: Induction of early menses in cynomolgus monkey at 5 mg/kg, po; assay type: organism-based, Macaca fascicularis; set-up: dose 5 mg/kg, route oral; settings: in vivo
[7] = AUC (0 to infinity) in Sprague-Dawley rat at 0.5 mg/kg, iv; assay type: ADME, organism-based; set-up: time infinity, dose 0.5 mg/kg, route intravenous; settings: plasma
[8] = Half life in Sprague-Dawley rat at 0.5 mg/kg, iv; assay type: ADME, organism-based; set-up: dose 0.5 mg/kg, route intravenous; settings: in vivo
Procedure, shortened: (§2)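 Female Sprague–Dawley rats dosed as 1-in-4 cassette or discrete studies. iv in DMSO/PEG200 20:80; po in aqueous 2% Tween 80/0.5% methyl cellulose. Parameters reported: C0, Cmax, t1/2, plasma clearance, Vss, AUC0-inf and %F.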

[9] = Plasma clearance in Sprague-Dawley rat at 0.5 mg/kg, iv; assay type: ADME, organism-based; set-up: dose 0.5 mg/kg, route intravenous; procedure, shortened: as §2
[10] = Volume of distribution at steady state in cynomolgus monkey at […], iv; assay type: ADME, organism-based, Macaca fascicularis; set-up: dose 0.25 mg/kg, route intravenous; settings: in vivo, read-out: Vdss
[11] = Plasma clearance in cynomolgus monkey at […], iv; assay type: ADME, organism-based, Macaca fascicularis; set-up: dose 0.25 mg/kg, route intravenous
[12] = Drug level in Sprague-Dawley rat at 0.5 mg/kg, iv; assay type: ADME, organism-based; set-up: dose 0.5 mg/kg, route intravenous; settings: in vivo; procedure, shortened: as §2
[13] = Volume of distribution at steady state in Sprague-Dawley rat at 0.5 mg/kg, iv; assay type: ADME, organism-based; set-up: dose 0.5 mg/kg, route intravenous; settings: in vivo, read-out: Vdss; procedure, shortened: as §2
[14] = Drug level in cynomolgus monkey at […], iv; assay type: ADME, organism-based, Macaca fascicularis; set-up: dose 0.25 mg/kg, route intravenous; settings: in vivo

- half-life [4]: > 30 min
- half-life [5]: > 30 min
- half-life [6]: > 30 min
- IC50 (Progesterone receptor [2]): 0.08 µM
- IC50 (Progesterone receptor [3]): 0.02 µM
Structure (SMILES): Cn1c(C#N)ccc1-c1ccc2c(c1)CC(=O)N2

- IC50 (Progesterone receptor [2]): 0.0049 µM
Structure (SMILES): Cn1c(C#N)ccc1-c1ccc2c(c1)C(C)(C)OC(=O)N2

- half-life [4]: 30 min
- IC50 (Progesterone receptor [3]): 0.0203 µM
Structure (SMILES): Cn1c(C#N)ccc1-c1cc2c(cc1F)NC(=O)C2(C)C

- Activity (Cynomolgus monkey): 50%
Structure (SMILES): C=C1CCO[C@]12CC[C@H]1[C@@H]3CCC4=CC(=O)CCC4=C3[C@@H](c3ccc(C(C)=O)cc3)C[C@@]12C

- EC50 (Progesterone receptor [1]): 0.0023 µM
- IC50 (Progesterone receptor [2]): 0.0033 µM
Structure (SMILES): Cn1c(C#N)ccc1-c1ccc2c(c1)C1(CCCCC1)C(=O)N2

- EC50 (Progesterone receptor [1]): 0.3 µM
- IC50 (Progesterone receptor [2]): 0.0081 µM
Structure (SMILES): Cn1c(C#N)ccc1-c1ccc2c(c1)C1(CCCC1)C(=O)N2

Second part, the molecule before the results:

Structure (SMILES): Cn1c(C#N)ccc1-c1cc(F)c2c(c1)C1(CCCC1)C(=O)N2
- EC50 (Progesterone receptor [1]): 3 µM
- IC50 (Progesterone receptor [2]): 0.0147 µM

Structure (SMILES): CC(=O)OCN1C(=O)C(C)(C)c2cc(-c3ccc(C#N)n3C)cc(F)c21
- IC50 (Progesterone receptor [3]): 0.048 µM

Structure (SMILES): CCN1C(=O)C(C)(C)c2cc(-c3ccc(C#N)n3C)cc(F)c21
- IC50 (Progesterone receptor [3]): 0.029 µM

Structure (SMILES): CCC1(CC)C(=O)Nc2ccc(-c3ccc(C#N)n3C)cc21
- half-life [4]: 10 min
- half-life [5]: 15 min
- half-life [6]: > 30 min
- IC50 (Progesterone receptor [2]): 0.036 µM

Structure (SMILES): CC#C[C@]1(O)CC[C@H]2[C@@H]3CCC4=CC(=O)CCC4=C3[C@@H](c3ccc(N(C)C)cc3)C[C@@]21C [MIFEPRISTONE]
- ED50 (Rattus norvegicus): 0.7 mg/kg
- Activity (Cynomolgus monkey): 60%

Structure (SMILES): N#Cc1ccc(-c2ccc3c(c2)CC(=O)N3)[nH]1
- IC50 (Progesterone receptor [3]): 0.3 µM

Structure (SMILES): Cn1c(C#N)ccc1-c1ccc2c(c1F)C(C)(C)C(=O)N2
- half-life [4]: 2 min
- IC50 (Progesterone receptor [2]): 0.0055 µM
- IC50 (Progesterone receptor [3]): 0.0059 µM

Structure (SMILES): CCCN1C(=O)C(C)(C)c2cc(-c3ccc(C#N)n3C)cc(F)c21
- IC50 (Progesterone receptor [3]): 0.027 µM

Structure (SMILES): CN1C(=O)C(C)(C)c2cc(-c3ccc(C#N)n3C)cc(F)c21
- IC50 (Progesterone receptor [3]): 0.015 µM

Structure (SMILES): Cn1c(C#N)ccc1-c1ccc2c(c1)C(C)(C)OC(=S)N2 [TANAPROGET]
- EC50 (Progesterone receptor [1]): 0.00015 µM
- IC50 (Progesterone receptor [2]): 0.0005 µM

Structure (SMILES): Cn1c(C#N)ccc1-c1cc(F)c2c(c1)C1(CCCCC1)C(=O)N2
- EC50 (Progesterone receptor [1]): 0.0013 µM
- IC50 (Progesterone receptor [2]): 0.0036 µM

Structure (SMILES): Cn1c(C#N)ccc1-c1ccc2c(c1)C(C)(C)C(=O)N2
- half-life [4]: 6 min
- AUC(0-inf) [7]: 0.937 µg·h/mL
- half-life [8]: 180 min
- clearance [9]: 0.54 L/h/kg
- half-life [5]: 13 min
- half-life [6]: > 30 min
- Vd [10]: 1.6 L/kg
- clearance [11]: 0.72 L/h/kg
- C0 [12]: 0.288 µg/mL
- Vd [13]: 2.2 L/kg
- Activity (Cynomolgus monkey): 0%
- IC50 (Progesterone receptor [2]): 0.022 µM
- C0 [14]: 0.241 µg/mL
